{"source": "ChEMBL document CHEMBL4014308", "about": "“Amphiphilic Tobramycin-Lysine Conjugates Sensitize Multidrug Resistant Gram-Negative Bacteria to Rifampicin and Minocycline” (J Med Chem, 2017)", "type_in_all_cases": "functional", "key": {"Pseudomonas aeruginosa [1]": {"system": "Pseudomonas aeruginosa", "assay": "Antibacterial activity against multidrug/extremely drug-resistant/colistin-susceptible Pseudomonas aeruginosa isolate P264-104354 after 18 hrs by microtiter dilution assay", "settings": "isolate P264-104354, 18 h", "procedure,_shortened": "(§1)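 Broth microdilution following CLSI guidelines. An overnight culture was adjusted to 0.5 McFarland in saline, then diluted 1:50 in Mueller-Hinton broth. This inoculum was added in equal volume to 2-fold serial dilutions of agent in MHB and incubated 18 h at 37 °C. MIC was the lowest concentration with no visible growth.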"}, "[2]": {"system": "Staphylococcus epidermidis", "assay": "Antibacterial activity against methicillin-susceptible Staphylococcus epidermidis isolate CANWARD-2008 81388 after 24 hrs by […] dilution method", "settings": "isolate CANWARD-2008 81388, 24 h"}, "Pseudomonas aeruginosa [3]": {"system": "Pseudomonas aeruginosa", "assay": "Antibacterial activity against multidrug/extremely drug-resistant/colistin-susceptible Pseudomonas aeruginosa isolate 100036 after 18 hrs by microtiter dilution assay", "settings": "isolate 100036, 18 h", "procedure,_shortened": "as §1"}, "Streptococcus pneumoniae": {"system": "Streptococcus pneumoniae", "assay": "Antibacterial activity against Streptococcus pneumoniae ATCC 49619 after 24 hrs by […] dilution method", "settings": "ATCC 49619, 24 h"}, "Pseudomonas aeruginosa [4]": {"system": "Pseudomonas aeruginosa", "assay": "Antibacterial activity against multidrug/extremely drug-resistant/colistin-susceptible Pseudomonas aeruginosa isolate P262-101856 after 18 hrs by microtiter dilution assay", "settings": "isolate P262-101856, 18 h", "procedure,_shortened": "as §1"}, "Escherichia coli [5]": {"system": "Escherichia coli", "assay": "Antibacterial activity against amikacin-resistant Escherichia coli isolate CAN-ICU 63074 after 24 hrs by […] dilution method", "settings": "isolate CAN-ICU 63074, 24 h"}, "Pseudomonas aeruginosa [6]": {"system": "Pseudomonas aeruginosa", "assay": "Antibacterial activity against multidrug/extremely drug-resistant/colistin-resistant Pseudomonas aeruginosa isolate 101243 after 18 hrs by microtiter dilution assay", "settings": "isolate 101243, 18 h", "procedure,_shortened": "as §1"}, "Pseudomonas aeruginosa [7]": {"system": "Pseudomonas aeruginosa", "assay": "Antibacterial activity against Pseudomonas aeruginosa ATCC 27853 after 24 hrs by […] dilution method", "settings": "ATCC 27853, 24 h"}, "Staphylococcus aureus [8]": {"system": "Staphylococcus aureus", "assay": "Antibacterial activity against methicillin resistant Staphylococcus aureus ATCC 33592 after 24 hrs by […] dilution method", "settings": "ATCC 33592, 24 h"}, "Escherichia coli [9]": {"system": "Escherichia coli", "assay": "Antibacterial activity against gentamicin-resistant Escherichia coli isolate CAN-ICU 61714 after 24 hrs by […] dilution method", "settings": "isolate CAN-ICU 61714, 24 h"}, "Pseudomonas aeruginosa [10]": {"system": "Pseudomonas aeruginosa", "assay": "Antibacterial activity against Pseudomonas aeruginosa PAO1 assessed as ratio of MIC after 25 serial passages to MIC before 25 serial passages by microtiter dilution assay", "procedure,_shortened": "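Sequential passaging of wild-type PAO1 with single drugs or drug combinations. MIC was tested in MHB for 18 h. Cells from the well at half the MIC were adjusted to 0.5 McFarland in saline, diluted 1:50 in fresh MHB and used for the next MIC test. This was repeated for 25 passages, and the fold change in MIC was plotted against passage number.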"}, "Escherichia coli [11]": {"system": "Escherichia coli", "assay": "Antibacterial activity against gentamicin/tobramycin/ciprofloxacin-resistant Escherichia coli isolate CANWARD-2011 97615 harboring AAC3-2A after 24 hrs by […] dilution method", "settings": "isolate CANWARD-2011 97615, 24 h"}, "Pseudomonas aeruginosa [12]": {"system": "Pseudomonas aeruginosa", "assay": "Antibacterial activity against gentamicin-resistant Pseudomonas aeruginosa isolate CAN-ICU 62308 after 24 hrs by […] dilution method", "settings": "isolate CAN-ICU 62308, 24 h"}, "Pseudomonas aeruginosa [13]": {"system": "Pseudomonas aeruginosa", "assay": "Synergistic antibacterial activity against Pseudomonas aeruginosa PAO1 after 18 hrs in presence of minocycline by checkerboard assay", "procedure,_shortened": "(§2)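 Checkerboard in MHB: antibiotic diluted along one axis and adjuvant along the other (10 × 7 matrix). Inoculum was a 1:50 dilution in MHB of a 0.5 McFarland saline suspension; incubated 18 h at 37 °C. Each FIC = concentration in the no-growth well divided by the MIC alone; FIC index = sum of both FICs. ≤0.5 synergy, 0.5–4 no interaction, ≥4 antagonism.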"}, "Pseudomonas aeruginosa [14]": {"system": "Pseudomonas aeruginosa", "assay": "Antibacterial activity against Pseudomonas aeruginosa PAO1 after 18 hrs by microtiter dilution assay", "settings": "PAO1, 18 h", "procedure,_shortened": "as §1"}, "[15]": {"system": "Stenotrophomonas maltophilia", "assay": "Antibacterial activity against Stenotrophomonas maltophilia isolate CAN-ICU 62584 after 24 hrs by […] dilution method", "settings": "isolate CAN-ICU 62584, 24 h"}, "Pseudomonas aeruginosa [16]": {"system": "Pseudomonas aeruginosa", "assay": "Antibacterial activity against multidrug/extremely drug-resistant/colistin-susceptible Pseudomonas aeruginosa isolate P259-96918 after 18 hrs by microtiter dilution assay", "settings": "isolate P259-96918, 18 h", "procedure,_shortened": "as §1"}, "Escherichia coli [17]": {"system": "Escherichia coli", "assay": "Antibacterial activity against Escherichia coli ATCC 25922 after 24 hrs by […] dilution method", "settings": "ATCC 25922, 24 h"}, "Enterococcus faecium": {"system": "Enterococcus faecium", "assay": "Antibacterial activity against Enterococcus faecium ATCC 27270 after 24 hrs by […] dilution method", "settings": "ATCC 27270, 24 h"}, "[18]": {"system": "Staphylococcus epidermidis", "assay": "Antibacterial activity against methicillin-resistant Staphylococcus epidermidis isolate CAN-ICU 61589 after 24 hrs by […] dilution method", "settings": "isolate CAN-ICU 61589, 24 h"}, "Pseudomonas aeruginosa [19]": {"system": "Pseudomonas aeruginosa", "assay": "Induction of cytoplasmic membrane depolarization in Pseudomonas aeruginosa PAO1 up to 1200 secs by diSC3-5 staining based fluorescence assay", "procedure,_shortened": "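Mid-log PAO1 washed in 5 mM HEPES pH 7.4 with 20 mM glucose and resuspended to OD600 0.05. Cells were loaded with 0.2 mM EDTA and 0.4 µM diSC3-5 for 2 h at 37 °C in the dark, then equilibrated with 100 mM KCl for 30 min. Agent was added and fluorescence followed at 622/670 nm; agents tested at 32 µg/mL.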"}, "Pseudomonas aeruginosa [20]": {"system": "Pseudomonas aeruginosa", "assay": "Synergistic antibacterial activity against Pseudomonas aeruginosa PAO1 after 18 hrs in presence of rifampicin by checkerboard assay", "procedure,_shortened": "as §2"}, "Pseudomonas aeruginosa [21]": {"system": "Pseudomonas aeruginosa", "assay": "Antibacterial activity against multidrug/extremely drug-resistant/colistin-resistant Pseudomonas aeruginosa isolate 91433 after 18 hrs by microtiter dilution assay", "settings": "isolate 91433, 18 h", "procedure,_shortened": "as §1"}, "Pseudomonas aeruginosa [22]": {"system": "Pseudomonas aeruginosa", "assay": "Antibacterial activity against gentamicin/tobramycin-resistant Pseudomonas aeruginosa isolate CANWARD-2011 96846 after 24 hrs by […] dilution method", "settings": "isolate CANWARD-2011 96846, 24 h"}, "Klebsiella pneumoniae": {"system": "Klebsiella pneumoniae", "assay": "Antibacterial activity against Klebsiella pneumoniae ATCC 13883 after 24 hrs by […] dilution method", "settings": "ATCC 13883, 24 h"}, "Acinetobacter baumannii": {"system": "Acinetobacter baumannii", "assay": "Antibacterial activity against Acinetobacter baumannii isolate CAN-ICU 63169 after 24 hrs by […] dilution method", "settings": "isolate CAN-ICU 63169, 24 h"}, "Staphylococcus aureus [23]": {"system": "Staphylococcus aureus", "assay": "Antibacterial activity against Staphylococcus aureus ATCC 29213 after 24 hrs by […] dilution method", "settings": "ATCC 29213, 24 h"}, "Enterococcus faecalis": {"system": "Enterococcus faecalis", "assay": "Antibacterial activity against Enterococcus faecalis ATCC 29212 after 24 hrs by […] dilution method", "settings": "ATCC 29212, 24 h"}, "Pseudomonas aeruginosa [24]": {"system": "Pseudomonas aeruginosa", "assay": "Antibacterial activity against multidrug/extremely drug-resistant/colistin-susceptible Pseudomonas aeruginosa isolate 101885 after 18 hrs by microtiter dilution assay", "settings": "isolate 101885, 18 h", "procedure,_shortened": "as §1"}}, "note": "Activity calls are given as the source filed them. No cut-off for these calls is given here."}
{"smiles": "NC[C@H]1O[C@H](O[C@H]2[C@H](O)[C@@H](O[C@H]3O[C@H](CO)[C@@H](O)[C@H](N)[C@H]3O)[C@H](N)C[C@@H]2N)[C@H](N)C[C@@H]1O", "note": "[TOBRAMYCIN]", "values": [{"measurement": "MIC", "setting": "Pseudomonas aeruginosa [1]", "result": 128, "unit": "µg/mL"}, {"measurement": "MIC", "setting": "[2]", "result": "≤ 0.25", "unit": "µg/mL"}, {"measurement": "MIC", "setting": "Pseudomonas aeruginosa [3]", "result": 64, "unit": "µg/mL"}, {"measurement": "MIC", "setting": "Streptococcus pneumoniae", "result": 2, "unit": "µg/mL"}, {"measurement": "MIC", "setting": "Pseudomonas aeruginosa [4]", "result": 512, "unit": "µg/mL"}, {"measurement": "MIC", "setting": "Escherichia coli [5]", "result": 8, "unit": "µg/mL"}, {"measurement": "MIC", "setting": "Pseudomonas aeruginosa [6]", "result": 256, "unit": "µg/mL"}, {"measurement": "MIC", "setting": "Pseudomonas aeruginosa [7]", "result": 0.5, "unit": "µg/mL"}, {"measurement": "MIC", "setting": "Staphylococcus aureus [8]", "result": "≤ 0.25", "unit": "µg/mL"}, {"measurement": "MIC", "setting": "Escherichia coli [9]", "result": 8, "unit": "µg/mL"}, {"measurement": "Ratio", "setting": "Pseudomonas aeruginosa [10]", "result": 256}, {"measurement": "MIC", "setting": "Escherichia coli [11]", "result": 128, "unit": "µg/mL"}, {"measurement": "MIC", "setting": "Pseudomonas aeruginosa [12]", "result": 16, "unit": "µg/mL"}, {"measurement": "Activity", "setting": "Pseudomonas aeruginosa [13]", "result": "inactive"}, {"measurement": "MIC", "setting": "Pseudomonas aeruginosa [14]", "result": 0.25, "unit": "µg/mL"}, {"measurement": "MIC", "setting": "[15]", "result": "> 512", "unit": "µg/mL"}, {"measurement": "MIC", "setting": "Pseudomonas aeruginosa [16]", "result": 128, "unit": "µg/mL"}, {"measurement": "MIC", "setting": "Escherichia coli [17]", "result": 0.5, "unit": "µg/mL"}, {"measurement": "MIC", "setting": "Enterococcus faecium", "result": 8, "unit": "µg/mL"}, {"measurement": "MIC", "setting": "[18]", "result": 1, "unit": "µg/mL"}, {"measurement": "Activity", "setting": "Pseudomonas aeruginosa [19]", "result": "Dose-dependent effect"}, {"measurement": "Activity", "setting": "Pseudomonas aeruginosa [20]", "result": "inactive"}, {"measurement": "MIC", "setting": "Pseudomonas aeruginosa [21]", "result": 8, "unit": "µg/mL"}, {"measurement": "MIC", "setting": "Pseudomonas aeruginosa [22]", "result": 256, "unit": "µg/mL"}, {"measurement": "MIC", "setting": "Klebsiella pneumoniae", "result": "≤ 0.25", "unit": "µg/mL"}, {"measurement": "MIC", "setting": "Acinetobacter baumannii", "result": 32, "unit": "µg/mL"}, {"measurement": "MIC", "setting": "Staphylococcus aureus [23]", "result": "≤ 0.25", "unit": "µg/mL"}, {"measurement": "MIC", "setting": "Enterococcus faecalis", "result": 8, "unit": "µg/mL"}, {"measurement": "MIC", "setting": "Pseudomonas aeruginosa [24]", "result": 0.25, "unit": "µg/mL"}]}
